The record followed here is ChEMBL document CHEMBL1240484, “New 4H-chromen-4-one and 2H-chromene derivatives as anti-picornavirus capsid-binders” (Bioorg Med Chem, 2010).

The nature of data set [1]: Therapeutic index, ratio of TC50 for human HeLa cells to IC50 for HRV 14. Particulars: read-out: TI. It is filed as cell-based. The method in brief: (§1)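 Therapeutic index calculated as TC50 for HeLa cells (XTT, 3 days) divided by IC50 for plaque reduction of HRV 14 or HRV 1B in HeLa cells.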
Data set [2] has as its system rhinovirus A1B. Kind of data set: Antiviral activity against Human rhinovirus 1B infected in human HeLa cells assessed as reduction of viral yeild at 20 uM treated immediately after virus infection measured >1 hr after washout by plaque reduction assay. The class given is functional, organism-based. The method in brief:
(§2)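 One-step growth of HRV 1B in confluent HeLa cells, multiplicity of five, attachment 1 h at 4 °C, then three PBS washes (time 0). Compound at 20 µM present throughout, during adsorption only, or added or removed at 0.5, 1, 2 or 4 h p.i. Incubation at 33 °C to 10 h p.i., three freeze-thaw cycles, supernatant titred by plaque assay on HeLa cells.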

For data set [3], the system named is rhinovirus A1B. Kind of data set: Antiviral activity against Human rhinovirus 1B infected in human HeLa cells assessed as reduction of viral yeild at 20 uM treated 2 to 4 hrs after virus infection measured after 10 hrs by plaque reduction assay. The class given is functional, organism-based. The method in brief: as §2
The nature of data set [4]: Cytotoxicity against human Hep2 cells assessed as maximum non-cytotoxic concentration after 3 days by XTT assay. The class given is cell-based, HEp-2. In a few lines:
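Hep-2 cells grown in high-glucose DMEM, seeded at 2 × 10³ per well with twofold dilutions from the maximum soluble concentration, quadruplicate wells, 3 days at 37 °C in 5% CO2. XTT (final 0.15 mg/mL) for 4 h, read at 492/690 nm, plus microscopic scoring. MNTC is the highest dose causing no toxic effect or growth reduction.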
On the technique in general: Formazan colour is commonly taken as a measure of viable cells.

Data set [5] in a line: Cytotoxicity against human HeLa cells after 3 days by XTT assay. It is filed as cell-based. As to conditions: read-out: TC50. The method in brief:
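HeLa cells seeded at 2 × 10³ per well with twofold compound dilutions from the maximum soluble concentration, quadruplicate wells, 37 °C in 5% CO2 for 3 days until controls were confluent. Morphology also scored microscopically. MNTC is the highest dose with no toxicity or growth reduction.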

The test system of data set [6] is rhinovirus A1B. As to the kind of experiment: Antiviral activity against Human rhinovirus 1B infected in human HeLa cells assessed as virus stabilization at 20 uM at 56 degC after 1 hr by plaque reduction assay (reference value: 3.5 x 10^7 PFU/ml). It is filed as functional. In a few lines: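 HRV 1B held with or without 20 µM compound for 1 h at 33 °C, then heated 20 min at 56 °C (pH 7.2) and chilled on ice. Serial 10-fold dilution and plaque titration on HeLa monolayers.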
For orientation: Plaque reduction counts the foci of infection that form in a cell layer.

Data set [7] deals with rhinovirus A1B. As to the kind of experiment: Antiviral activity against Human rhinovirus 1B infected in human HeLa cells assessed as reduction of viral yeild at 20 uM treated immediately after virus infection measured 30 mins after washout by plaque reduction assay. The class given is functional. Details: scale not given: the % may be the effect or the level left. The method in brief: as §2

Data set [8] can be described thus: Cytotoxicity against human HeLa cells assessed as maximum non-cytotoxic concentration after 3 days by XTT assay. The class given is cell-based. In a few lines: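 HeLa cells seeded at 2 × 10³ per well with twofold compound dilutions from the maximum soluble concentration, quadruplicate wells, 37 °C in 5% CO2 for 3 days until controls were confluent. XTT added (final 0.15 mg/mL) for 4 h, absorbance read at 492 nm with 690 nm reference. Morphology also scored microscopically. […] MNTC is the highest dose with no toxicity or growth reduction.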

In data set [9] the test system is rhinovirus A1B. As to the kind of experiment: Antiviral activity against Human rhinovirus 1B infected in human HeLa cells assessed as reduction of viral yeild at 20 uM after 1 hr by plaque reduction assay. It is filed as functional. More on the design: scale not given: the % may be the effect or the level left.
Data set [10] is described as follows: Therapeutic index, ratio of TC50 for human HeLa cells to IC50 for HRV 1B. The class given is cell-based. As to conditions: read-out: TI. The method in brief: as §1
Data set [11] relates to Enterovirus A71. Kind of data set: Antiviral activity against Human enterovirus 71 infected in human Hep2 cells after 2 days by plaque reduction assay. The class given is functional, organism-based. Particulars: for IC50: Enterovirus A, HEp-2, 48 h; for Activity: HEp-2. In a few lines: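 Inoculum removed, then plaque overlay with fourfold drug dilutions starting from the MNTC. Two days at 37 °C, neutral red (0.2 mg/mL in PBS pH 7.4) staining, plaques counted, triplicate wells. IC50 taken from log dose vs % plaque reduction.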

For data set [12], the system named is rhinovirus A1B. As to the kind of experiment: Antiviral activity against Human rhinovirus 1B infected in human HeLa cells after 3 days by plaque reduction assay. As to conditions: for IC50: Rhinovirus A, 72 h. The class given is functional, organism-based. In a few lines: (§3)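 HeLa monolayers infected with ATCC HRV 14 or 1B at about 100 plaques per well, 1 h adsorption at 33 °C. Inoculum removed, then plaque overlay with fourfold drug dilutions from the MNTC. Three days at 33 °C, neutral red (0.2 mg/mL, PBS pH 7.4) staining and plaque count, triplicate wells. IC50 from log dose vs % reduction relative to mock-treated control. Otherwise % inhibition at MNTC is reported.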

In data set [13] the test system is rhinovirus A1B. Kind of data set: Antiviral activity against Human rhinovirus 1B infected in human HeLa cells assessed as virus inactivation at 20 uM at 33 degC after 1 hr by plaque reduction assay (reference value: 2.86 x 10^7 PFU/ml).
Data set [14] deals with rhinovirus A1B. As to the kind of experiment: Antiviral activity against Human rhinovirus 1B infected in human HeLa cells assessed as reduction of viral yeild at 20 uM treated immediately after virus infection measured after 10 hrs by plaque reduction assay. The class given is functional. Details: scale not given: the % may be the effect or the level left. The method in brief: as §2

For data set [15], the system named is Enterovirus A71. Kind of data set: Antiviral activity against Human enterovirus 71 infected in human Hep2 cells at maximum non-cytotoxic concentration […] by plaque reduction assay. It is filed as functional, HEp-2.
Data set [16] deals with rhinovirus A1B. Kind of data set: Antiviral activity against Human rhinovirus 1B infected in human HeLa cells assessed as inhibition of viral replication at 20 uM after 10 hrs by plaque reduction assay. More on the design: scale not given: the % may be the effect or the level left. It is filed as functional. The method in brief:
as §2

The subject of data set [17] is rhinovirus A1B. As to the kind of experiment: Antiviral activity against Human rhinovirus 1B infected in human HeLa cells assessed as reduction of viral yeild at 20 uM treated 1 hr after virus infection measured after 10 hrs by plaque reduction assay. The class given is functional. More on the design: scale not given: the % may be the effect or the level left. The method in brief:
as §2

Data set [18] deals with rhinovirus A1B. Kind of data set: Antiviral activity against Human rhinovirus 1B infected in human HeLa cells assessed as reduction of viral yeild at 20 uM treated 30 mins after virus infection measured after 10 hrs by plaque reduction assay. The class given is functional. More on the design: scale not given: the % may be the effect or the level left. In a few lines:
as §2

In data set [19] the test system is rhinovirus B14. As to the kind of experiment: Antiviral activity against Human rhinovirus 14 infected in human HeLa cells after 3 days by plaque reduction assay. The class given is functional, organism-based. As to conditions: for IC50: Rhinovirus B, 72 h. The method in brief: as §3
In data set [20] the test system is rhinovirus A1B. Kind of data set: Antiviral activity against Human rhinovirus 1B infected in human HeLa cells assessed as reduction of viral yeild at 20 uM treated 1 hr before infection measured after 10 hrs by plaque reduction assay. It is filed as functional, organism-based. The method in brief: as §2
In data set [21] the test system is rhinovirus B14. As to the kind of experiment: Antiviral activity against Human rhinovirus 14 infected in human HeLa cells at maximum non-cytotoxic concentration after 3 days by plaque reduction assay. The class given is functional. In a few lines: as §3

Calls of active or inactive are those of the source. No cut-off for these calls is given here.

In the case of `C1=C(/C=C/c2ccccc2)COc2ccccc21`, the figures for the selectivity ratio in data set [1] and in data set [10] were 36.2 and 250, respectively. In addition, the outcome in the data set on rhinovirus A1B [2] was Active. In addition, the result with rhinovirus A1B [3] and in the data set on rhinovirus A1B [20] was inactive. In addition, the MNTC at 72 h was 12.5 µM in data set [4] and 25 µM in [8]. In data set [5], the CC50 at 72 h was determined as 50 µM. The log10PFU/ml with rhinovirus A1B [6] is on record as 2.1. Moreover, the Activity in the data set with rhinovirus A1B [7] is 91.8%; in the data set on rhinovirus A1B [9] it was 91.7%; with Enterovirus A71 [11] it was “Dose-dependent effect”; with rhinovirus A1B [12] it was “Dose-dependent effect”; with rhinovirus A1B [14], 91.4%; in the data set with rhinovirus A1B [16] it was 92%. Also, the Activity was 7.7% with rhinovirus A1B [17], 90% with rhinovirus A1B [18] and “Dose-dependent effect” in the data set with rhinovirus B14 [19]. The IC50 (commonly the concentration that inhibits the measured activity by half) in the data set on Enterovirus A71 [11] is > 12.5 µM; with rhinovirus A1B [12], 0.2 µM; in the data set with rhinovirus B14 [19], 1.38 µM. In the data set on rhinovirus A1B [13], the PFU/ml is given as 26600000. The “inhibition (INH)” value in the data set on Enterovirus A71 [15] was found to be 36.1%.
Take `O=c1c(/C=C/c2ccccc2)coc2ccc(Cl)cc12`: the “inhibition (INH)” value was 33.1% in the data set on rhinovirus B14 [21] and 37% in the data set with Enterovirus A71 [15]. Also, the MNTC at 72 h in [4] and in data set [8] was 25 µM each time. Further, in [5], the CC50 at 72 h was 50 µM. Moreover, the selectivity ratio in data set [10] was determined as 15.5. For the same compound, the values for the IC50 in the data set on Enterovirus A71 [11], in the data set on rhinovirus A1B [12] and in the data set on rhinovirus B14 [19] were > 25 µM, 3.22 µM and > 25 µM, respectively. The Activity entry in the data set with Enterovirus A71 [11], with rhinovirus A1B [12] and in the data set with rhinovirus B14 [19] was “Dose-dependent effect” throughout.
In the case of `Clc1ccc2c(c1)C=C(/C=C/C=C/c1ccccc1)CO2`, the “inhibition (INH)” value is recorded as 37.2% in the data set with rhinovirus B14 [21] and 25.4% in the data set on Enterovirus A71 [15]. For the same compound, the MNTC at 72 h in data set [4] and in [8] was 12.5 µM in each case. For the same compound, the CC50 at 72 h in data set [5] was 25 µM. Also, the selectivity ratio in data set [10] stood at 3.99. For the same compound, the IC50 was > 12.5 µM with Enterovirus A71 [11], 6.27 µM in the data set with rhinovirus A1B [12] and > 12.5 µM with rhinovirus B14 [19]. Moreover, the Activity entry with Enterovirus A71 [11], in the data set on rhinovirus A1B [12] and in the data set on rhinovirus B14 [19] was “Dose-dependent effect” in each case.
